Results: paper PMC5010469 (Cancer research, 2016)

Tests used:
Format in all cases: cell-based
[1] = test system: MDA-MB-231 cells; assay: Cell proliferation assay; conditions: MDA-MB-231, NSC23766 treatment; Supplementary Figure 4
[2] = test system: Hs578T cells; assay: Transwell invasion assay; conditions: dose series, Figure 4d
[3] = test system: WASF3; assay: Western blotting of WASF3 complex protein levels; conditions: MDA-MB-231 and Hs578T cells, western blot; Figure 4e
[4] = test system: MDA-MB-231 cells; assay: Transwell invasion assay
Method in brief: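 MDA-MB-231 breast cancer cells were obtained from ATCC and verified by SNP-CGH for characteristic cytogenetic changes. The panel included empty-vector parental cells and cells overexpressing full-length human NCKAP1 from a lentiviral vector. Cells were exposed to the RAC1-inhibitor test compound, with a dose series in one set. Invasion was read out in Transwell invasion assays run as previously described.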

[5] = test system: Hs578T cells; assay: Cell proliferation assay; conditions: NSC23766 treatment, Supplementary Figure 4
[6] = biological target: WASF3 complex (Homo sapiens, UniProt Q7L576); assay: Immunoprecipitation of the WASF3 complex; conditions: IP of WASF3 from MDA-MB-231 cells, Figure 4f
Sequence of WASF3 complex (Q7L576 whole entry, one chain of several): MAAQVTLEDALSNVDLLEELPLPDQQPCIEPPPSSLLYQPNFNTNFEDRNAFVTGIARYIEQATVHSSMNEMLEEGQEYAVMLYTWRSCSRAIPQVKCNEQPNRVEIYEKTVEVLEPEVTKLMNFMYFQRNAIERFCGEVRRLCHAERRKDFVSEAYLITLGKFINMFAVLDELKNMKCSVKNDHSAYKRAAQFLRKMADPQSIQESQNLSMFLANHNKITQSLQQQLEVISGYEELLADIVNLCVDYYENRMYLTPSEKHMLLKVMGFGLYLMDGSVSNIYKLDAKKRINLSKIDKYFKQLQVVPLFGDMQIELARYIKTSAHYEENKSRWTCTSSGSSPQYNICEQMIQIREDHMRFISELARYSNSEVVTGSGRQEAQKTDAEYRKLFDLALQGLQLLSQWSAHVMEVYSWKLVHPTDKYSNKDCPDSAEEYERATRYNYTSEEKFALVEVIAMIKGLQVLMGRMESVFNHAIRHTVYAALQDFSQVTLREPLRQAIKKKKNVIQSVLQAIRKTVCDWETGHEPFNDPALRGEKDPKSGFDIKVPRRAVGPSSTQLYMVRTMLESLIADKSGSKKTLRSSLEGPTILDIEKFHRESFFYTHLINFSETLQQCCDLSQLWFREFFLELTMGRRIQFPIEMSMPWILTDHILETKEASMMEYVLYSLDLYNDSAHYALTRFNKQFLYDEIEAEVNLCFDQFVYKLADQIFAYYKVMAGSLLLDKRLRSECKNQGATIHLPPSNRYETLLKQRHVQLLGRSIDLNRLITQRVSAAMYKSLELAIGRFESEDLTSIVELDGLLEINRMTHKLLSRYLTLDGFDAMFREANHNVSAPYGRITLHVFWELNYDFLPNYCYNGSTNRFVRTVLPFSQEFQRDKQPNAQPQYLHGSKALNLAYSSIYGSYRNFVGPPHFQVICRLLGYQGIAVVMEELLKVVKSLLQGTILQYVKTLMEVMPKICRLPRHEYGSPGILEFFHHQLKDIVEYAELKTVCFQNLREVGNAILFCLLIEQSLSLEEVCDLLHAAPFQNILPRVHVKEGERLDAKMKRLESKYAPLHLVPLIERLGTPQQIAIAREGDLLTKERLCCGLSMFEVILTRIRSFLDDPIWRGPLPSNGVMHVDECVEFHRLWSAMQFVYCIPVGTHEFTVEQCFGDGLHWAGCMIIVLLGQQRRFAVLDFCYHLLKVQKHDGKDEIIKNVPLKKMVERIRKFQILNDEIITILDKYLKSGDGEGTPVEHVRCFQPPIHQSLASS

RAC1 binding to the WASF3 complex ([6]; high dose 50 µM): significantly inhibited
WASF3 phosphorylation ([6]; high dose 50 µM): significantly inhibited
SMILES: CCN(CC)CCCC(C)Nc1nc(C)cc(Nc2ccc3nc(C)cc(N)c3c2)n1 (stereo not shown) [NSC23766]
effect on cell proliferation [1]: without affecting cell proliferation
effect on invasion [2]: dose-dependent reduction in invasion
protein levels of WASF3, NCKAP1 and RAC1 [3]: does not affect protein levels of either WASF3, NCKAP1 or RAC1
effect on invasion ([4]; MDA-MB-231, dose series, Figure 4d): dose-dependent reduction in invasion
effect on invasion ([4]; MDA-MB-231 cells overexpressing NCKAP1, Transwell, Figure 4h): significant reduction in invasion
effect on invasion ([4]; MDA-MB-231 parental cells containing the empty vector (EV), Transwell, Figure 4h): significant reduction in invasion
effect on cell proliferation [5]: without affecting cell proliferation
engagement of NCKAP1 with the WASF3 complex [6]: does not disrupt engagement of NCKAP1 with the WASF3 complex
